According to PubChem BioAssay:
Active and inactive are the calls of the source.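 The calls were made as follows, unless noted: active = viability at or below 30% in both replicate assays; inconclusive = viability at or below 30% in just one of the two assays; inactive = the rest.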

Experiments:
[1] = Her2 expression decrease, cell viability multiplex – SKBR3 breast tumor cells, AlphaScreen, ATP viability, primary screen (AID 461;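 active = Her2 level under about 52% in both replicate screens, with viability over 70% of control, limit read from the data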;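 as to Her2 level: lower value means less Her2 protein in the cells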;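 as to viability: percent of carrier control wells set as 100% viability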); conditions: SKBR3 Her2 protein level, 18-24 h, measured here: SKBR3 viability, ATP luminescence, at 10 µM
[2] = target: Receptor tyrosine-protein kinase erbB-2 (Homo sapiens) (UniProt P04626); assay: as above; conditions: 18-24 h, at 10 µM, stronger effect = lower value
[3] = reduced viability of SK-BR-3 breast cancer cells – cell-based, 24 h, human, pilot screen (AID 572;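 active = viability at or below 10% of carrier control in both of two separate runs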;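 also: compound exposure lasted between 18 and 24 h rather than exactly 24 h; 100% = carrier-treated control wells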); conditions: SK-BR-3 viability, CellTiter-Glo luminescence, at 10 µM, stronger effect = lower value
[4] = HUVEC growth inhibition – cell-based, human, primary screen (AID 575); conditions: HUVEC proliferation, CellTiter-Glo luminescence, 72 h; at 10 µM; stronger effect = lower value;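 also: 100% = median of untreated cell wells with 0.1% DMSO on each plate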
How it was run: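 Assay system: primary human umbilical vein endothelial cells / Buffer or medium: endothelial basal medium with 2% FBS plus growth supplements / Compound dosing: one dose, 10 µM final, 0.1% DMSO / Timing: 72 h treatment at 37 °C / Signal: CTG luminescence / Benchmarks: 32 DMSO-only cell-control wells (high), 32 MePR drug-control wells (low) per plate / Plate: collagen-coated 384-well format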

[5] = H69AR cell proliferation blockers – human, duplicate replicates, primary screen (AID 580;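 active = viability at or under a set limit in both replicates, limit being median viability minus 3 SD, cut at about 48% in these data, passing the limit was not always enough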;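 also: 100% = mean luminescence of untreated wells and 0% = no signal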); conditions: H69AR lung tumor cells viability, ATP luminescence, 72 h; at 10 µM; stronger effect = lower value
[6] = MRP1 drug-resistance reversers in H69AR cells – cell-based, doxorubicin co-treatment, pilot screen (AID 601;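 active = viability loss from added drug above about 55%, and viability with drug at most 40%, in both replicates, limit read from the data, passing the limit was not always enough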); conditions: CellTiter-Glo, 72 h, at 10 µM; for differential viability (reversal): stronger effect = higher value
[7] = yeast transport mutant growth inhibition pilot in 384-well plates, post-Golgi transport modulator project (AID 636; in the data active = inhibition above about 31%); conditions: absorbance 615 nm, about 18 h, stronger effect = higher value
[8] = growth suppression of yeast trafficking mutant, preliminary HTS, modulators of trafficking downstream of Golgi apparatus project, 1536-format plate, OD 615 nm (AID 637; in the data active = inhibition above about 30%); conditions: yeast transport mutant growth, absorbance 615 nm, 18 h; stronger effect = higher value
[9] = H69AR cells + 2 uM doxorubicin, measured here: viability with 2 uM doxorubicin, stronger effect = lower value
[10] = H69AR cells, compound alone cytotoxicity

Chain of Receptor tyrosine-protein kinase erbB-2 (Homo sapiens) (P04626 whole entry, looked up): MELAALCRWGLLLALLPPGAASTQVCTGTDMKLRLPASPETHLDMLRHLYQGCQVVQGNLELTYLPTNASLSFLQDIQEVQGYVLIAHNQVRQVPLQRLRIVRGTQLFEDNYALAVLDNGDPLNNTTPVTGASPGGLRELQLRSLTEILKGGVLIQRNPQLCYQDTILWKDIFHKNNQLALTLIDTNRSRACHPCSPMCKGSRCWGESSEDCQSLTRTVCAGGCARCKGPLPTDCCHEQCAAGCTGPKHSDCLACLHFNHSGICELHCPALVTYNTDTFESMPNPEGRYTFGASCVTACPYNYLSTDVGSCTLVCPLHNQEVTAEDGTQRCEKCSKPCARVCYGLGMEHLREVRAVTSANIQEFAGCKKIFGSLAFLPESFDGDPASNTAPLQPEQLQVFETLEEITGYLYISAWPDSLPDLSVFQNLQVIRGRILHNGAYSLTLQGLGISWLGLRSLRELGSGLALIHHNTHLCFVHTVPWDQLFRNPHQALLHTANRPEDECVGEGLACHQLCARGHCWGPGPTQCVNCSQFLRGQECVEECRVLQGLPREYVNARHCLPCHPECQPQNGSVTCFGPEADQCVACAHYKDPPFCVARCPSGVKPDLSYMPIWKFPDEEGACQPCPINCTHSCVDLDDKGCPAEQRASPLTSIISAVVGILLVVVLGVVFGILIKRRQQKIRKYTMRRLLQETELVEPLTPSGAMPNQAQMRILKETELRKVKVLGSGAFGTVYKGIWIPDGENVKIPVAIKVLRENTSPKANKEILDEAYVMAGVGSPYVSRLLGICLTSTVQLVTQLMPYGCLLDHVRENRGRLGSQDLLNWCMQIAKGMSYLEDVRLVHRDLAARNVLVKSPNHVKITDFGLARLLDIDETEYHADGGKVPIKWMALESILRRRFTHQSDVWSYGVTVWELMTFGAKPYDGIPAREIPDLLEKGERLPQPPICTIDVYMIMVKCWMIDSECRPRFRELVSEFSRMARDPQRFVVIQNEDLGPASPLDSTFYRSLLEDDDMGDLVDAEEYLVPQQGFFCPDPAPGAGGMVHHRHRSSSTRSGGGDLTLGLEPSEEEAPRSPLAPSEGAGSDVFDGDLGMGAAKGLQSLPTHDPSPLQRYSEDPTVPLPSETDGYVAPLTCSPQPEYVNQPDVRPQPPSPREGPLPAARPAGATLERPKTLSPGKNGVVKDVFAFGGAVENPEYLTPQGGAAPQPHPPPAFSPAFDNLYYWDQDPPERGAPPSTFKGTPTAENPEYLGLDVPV

Structure (SMILES)	viability [1] [%]	Her2 level [2]	viability [3]	viability [4]	viability [5]	differential viability (reversal) ([6]; H69AR cells + 2 uM doxorubicin)	viability [6, 9] [%]	viability [6, 10] [%]	inhibition [7]	inhibition [8]
CN(CC(=O)Nc1ccc2c(c1)OCCO2)S(=O)(=O)c1ccc(Br)s1	90.5	94.5% (inactive)	90.5% (inactive)	111% (inactive)	83.3% (inactive)	-10.7% (inactive)	94	83.3	-2.63% (inactive)	-10.8% (inactive)
Cc1nc(NC2=NCN(CC3CCCO3)CN2)nc2ccccc12 (stereo not given)	98.5	83% (inactive)	98.5% (inactive)	86.2% (inactive)	85.1% (inactive)	-13.8% (inactive)	98.9	85.1	-5.07% (inactive)	-3.81% (inactive)
O=C(NCc1ccco1)c1cc2n(n1)C(C(F)(F)F)CC(c1ccc(F)cc1)N2 (stereo not given)	120	106% (inactive)	120% (inactive)	67.1% (inactive)	86.8% (inactive)	3.92% (inactive)	82.9	86.8	-4.8% (inactive)	-4.68% (inactive)
CCCCn1c(SCC(=O)N2CC(=O)Nc3ccccc32)nnc1-c1ccoc1C	86.5	85.5% (inactive)	86.5% (inactive)	97.5% (inactive)	96.7% (inactive)	4.84% (inactive)	91.8	96.7	2.67% (inactive)	-8.55% (inactive)
COc1cc(Cn2c(C(=O)O)cc3sccc32)cc(OC)c1OC	107	102% (inactive)	107% (inactive)	98.4% (inactive)	94.1% (inactive)	2.41% (inactive)	91.7	94.1	-1.97% (inactive)	6.56% (inactive)
O=C(CN(CCc1ccccc1)C(=O)CN1C(=O)COc2ccccc21)NCc1ccco1	88.5	87.5% (inactive)	88.5% (inactive)	102% (inactive)	78.6% (inactive)	0.605% (inactive)	78	78.6	-0.65% (inactive)	-1.15% (inactive)
Cn1c(SCC(=O)N2CCN(c3cccc(Cl)c3)CC2)nnc1-c1ccncc1	84	76% (inactive)	84% (inactive)	49.4% (inactive)	79.8% (inactive)	-18.5% (inactive)	98.3	79.8	3.59% (inactive)	-1.33% (inactive)
CCOC(=O)Cc1nn2c(=O)cc(C)nc2s1	116	111% (inactive)	116% (inactive)	102% (inactive)	102% (inactive)	2.55% (inactive)	99.4	102	-1.07% (inactive)	1.64% (inactive)
CC(C)CCNC(=O)NC(=O)COc1ccccc1C#N	92.5	109% (inactive)	92.5% (inactive)	112% (inactive)	97.1% (inactive)	7.26% (inactive)	89.8	97.1	-3.78% (inactive)	-5.4% (inactive)
Cc1[nH]c(=O)[nH]c(=O)c1S(=O)(=O)Nc1ccc(Oc2ccccc2)cc1	96	84.5% (inactive)	96% (inactive)	93.6% (inactive)	97.8% (inactive)	10.3% (inactive)	87.5	97.8	-0.66% (inactive)	1.45% (inactive)
CCCCC(=O)NCCNc1nc2c(c(=O)n(C)c(=O)n2C)n1Cc1ccccc1	116	83% (inactive)	116% (inactive)	99.3% (inactive)	94.6% (inactive)	-4.03% (inactive)	98.7	94.6	-5.68% (inactive)	2.06% (inactive)
Cc1ccc(CN2C(=O)CCC2C(=O)NC2CCCC2)cc1 (stereo not given)	132	95.5% (inactive)	132% (inactive)	94.3% (inactive)	94.1% (inactive)	-1.04% (inactive)	95.1	94.1	-6.13% (inactive)	4.59% (inactive)
O=C(Nc1cccnc1)c1noc2c1CCCCC2	110	90% (inactive)	110% (inactive)	105% (inactive)	87.3% (inactive)	-2.86% (inactive)	90.2	87.3	-0.66% (inactive)	9.5% (inactive)
CCOC(=O)C1=C(c2ccccc2)Nc2nc(C)nn2C1c1cccc(OC)c1OC (stereo not given)	111	130% (inactive)	111% (inactive)	90.6% (inactive)	90.2% (inactive)	36.8% (inactive)	53.4	90.2	-2.24% (inactive)	-0.66% (inactive)
